Laboratory results as given in ChEMBL document CHEMBL1130032, “Preparation and anti-HIV activity of N-3-substituted thymidine nucleoside analogs” (J Med Chem, 1997).

Experiments:
[1] = test system: Human immunodeficiency virus 1; test: Inhibition of HIV-1 LA1 cytopathic effects on CEM-CL13 cells in vitro.; format: functional, organism-based; conditions: Human immunodeficiency virus 1, CEM-CL13
Method in brief: (§1)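 CEM-c113 cells (1×10^4/well) preincubated 1 h with 10-fold compound dilutions, then infected with HIV-1 LAI; cultured 7 days at 37 °C, 5% CO2; cytopathic effect scored by MTT viability versus infected untreated cells; EC50 = 50% reduction of CPE; triplicate, mean of ≥2 experiments.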

CEM-c113 [2] = test: Concentration required to reduce by 50% the viability of noninfected treated CEM-CL13 cells; format: functional; conditions: Homo sapiens
Method in brief: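 CEM-c113 cells, 1×10^4 per well, exposed to 10-fold dilutions of compound without virus; 7 days at 37 °C, 5% CO2; MTT viability read-out; CC50 = concentration reducing viability by 50% relative to uninfected untreated controls; triplicate wells, mean of at least two experiments.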

[3] = Ratio of CC50 in CEM-CL13 cells to EC50 in HIV-1 LA1 infected CEM-CL13 cells.; format: functional
Method in brief: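 Selectivity index computed as CC50 (MTT viability of uninfected treated CEM-c113 cells) divided by EC50 (MTT protection of HIV-1 LAI-infected CEM-c113 cells), both from 7-day cultures at 37 °C exposed to 10-fold compound dilutions.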

CEM-c113 [4] = test: Concentration that reduces by 50% the HIV induced cytopathic effect on CEM-CL13 cells by MTT viability assay; NA = Not active; format: functional, cell-based, Homo sapiens; method in brief: as §1

SMILES	EC50 [1]	CC50 (CEM-c113 [2])	Ratio [3]	EC50 (CEM-c113 [4])
Cc1cn(C2CC(N=[N+]=[N-])C(CO)O2)c(=O)n(CCn2c(=O)c(C)cn(C3CC(N=[N+]=[N-])C(CO)O3)c2=O)c1=O (stereo not given)	700 nM	36 µM	51	–
COc1nc(=O)n(CCn2c(=O)c(C)cn(C3CC(N=[N+]=[N-])C(CO)O3)c2=O)cc1C (stereo not given)	–	29 µM	–	Not Active
C=CCn1c(=O)c(C)cn(C2CC(N=[N+]=[N-])C(CO)O2)c1=O (stereo not given)	32000 nM	350 µM	11	–
Cc1cn(C2CC(N=[N+]=[N-])C(CO)O2)c(=O)n(CC2CO2)c1=O (stereo not given)	6800 nM	> 62 µM	9	–
Cc1cn(C2CC(N=[N+]=[N-])C(CO)O2)c(=O)n(N)c1=O (stereo not given)	45 nM	450 µM	10000	–
Cc1cn(C2CC(N=[N+]=[N-])C(CO)O2)c(=O)n(CC2COC(C)(C)O2)c1=O (stereo not given)	1300 nM	> 131 µM	100	–
Cc1cn(C2CC(N=[N+]=[N-])C(CO)O2)c(=O)n(CCBr)c1=O (stereo not given)	2670 nM	53 µM	20	–
CCOC(Cn1c(=O)c(C)cn(C2CC(N=[N+]=[N-])C(CO)O2)c1=O)OCC (stereo not given)	5000 nM	130 µM	26	–
CCOP(=O)(Cn1c(=O)c(C)cn(C2CC(N=[N+]=[N-])C(CO)O2)c1=O)OCC (stereo not given)	71 nM	240 µM	3380	–
Cc1cn(C2CC(N=[N+]=[N-])C(CO)O2)c(=O)n(Cc2ccccc2)c1=O (stereo not given)	–	28 µM	–	Not Active
Cc1cn([C@H]2C[C@H](N=[N+]=[N-])[C@@H](CO)O2)c(=O)[nH]c1=O [ZIDOVUDINE]	3 nM	> 5 µM	1667	–

Continued by falling EC50 [1], values first:

EC50 [1]	SMILES	CC50 (CEM-c113 [2])	Ratio [3]	EC50 (CEM-c113 [4])
143000 nM	Cc1cn(C2CC(N=[N+]=[N-])C(CO)O2)c(=O)n(Cc2ccoc2)c1=O (stereo not given)	> 288 µM	2	–
110000 nM	Cc1cn(C2CC(N=[N+]=[N-])C(CO)O2)c(=O)n(CCN2C(=O)c3ccccc3C2=O)c1=O (stereo not given)	227 µM	2	–
5600 nM	COCCOCn1c(=O)c(C)cn(C2CC(N=[N+]=[N-])C(CO)O2)c1=O (stereo not given)	281 µM	50	–
2200 nM	Cc1cn(C2CC(n3c(=O)c(C)cn(C4CC(N=[N+]=[N-])C(CO)O4)c3=O)C(CO)O2)c(=O)[nH]c1=O (stereo not given)	66 µM	30	–
1470 nM	CCOC(=O)Cn1c(=O)c(C)cn(C2CC(N=[N+]=[N-])C(CO)O2)c1=O (stereo not given)	283 µM	193	–
940 nM	Cc1cn(C2CC(N=[N+]=[N-])C(CO)O2)c(=O)n(C)c1=O (stereo not given)	355 µM	380	–
890 nM	CCCCCn1c(=O)c(C)cn(C2CC(N=[N+]=[N-])C(CO)O2)c1=O (stereo not given)	> 60 µM	>67	–
500 nM	Cc1cn(C2CC(N=[N+]=[N-])C(CO)O2)c(=O)n(CC2CC(CO)=NO2)c1=O (stereo not given)	26 µM	52	–
480 nM	Cc1cn(CCn2c(=O)c(C)cn(C3CC(N=[N+]=[N-])C(CO)O3)c2=O)c(=O)[nH]c1=O (stereo not given)	> 29 µM	60	–
300 nM	Cc1cn(C2CC(N=[N+]=[N-])C(CO)O2)c(=O)n(CCO)c1=O (stereo not given)	161 µM	537	–
260 nM	Cc1cn(C2CC(N=[N+]=[N-])C(CO)O2)c(=O)n(CCN=[N+]=[N-])c1=O (stereo not given)	60 µM	230	–
150 nM	Cc1cn(C2CC(N=[N+]=[N-])C(CO)O2)c(=O)n(CCCO)c1=O (stereo not given)	154 µM	1027	–
82 nM	Cc1cn(C2CC(N=[N+]=[N-])C(CO)O2)c(=O)n(CCCCCCO)c1=O (stereo not given)	64 µM	780	–
